From ChEMBL document CHEMBL1772955, “Synthesis, metabolic stability and antiviral evaluation of various alkoxyalkyl esters of cidofovir and 9-(S)-[3-hydroxy-2-(phosphonomethoxy)propyl]adenine” (Bioorg Med Chem, 2011) come the findings set out here.

Data set [1] can be described thus: Metabolic stability in human liver S9 fraction assessed as compound remaining at 1 uM after 90 mins by HPLC/MS/MS. The data set is classed as ADME, subcellular. Conditions: read-out: Stability. Put shortly:
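Liver S9 (human or monkey, 3 mg/mL protein, phosphate buffer) with test article at 1 or 10 μM final, pre-equilibrated about 2 min at 37 °C. Started with 1x NADPH regeneration system, sampled 0-90 min into 1% NH4OH in n-propanol. Held cold ≥48 h, centrifuged, C8 LC (water/isopropanol, 0.1% formic acid) with ESI-MS; 7-ethoxycoumarin as activity control.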

Data set [2] concerns Liver. The data set is described as follows: Metabolic stability in human liver S9 fraction assessed as compound disappearance at 10 uM after 90 mins by HPLC/MS/MS. The data set is classed as ADME, subcellular. Conditions: s9, 1.5 h. Put shortly:
(§1)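 Liver S9 fraction at 3 mg/mL protein in phosphate buffer, test article 1 μM or 10 μM final; 2 min equilibration at 37 °C, then reaction started with 1x NADPH regeneration system. Samples taken from time zero to 90 min into 1% ammonium hydroxide in N-propyl alcohol. Analysed by C8 HPLC with water/isopropyl alcohol (0.1% formic acid) gradient and ESI-MS. 7-Ethoxycoumarin run as positive control.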

Data set [3] deals with Liver. The data set is described as follows: Metabolic stability in human liver S9 fraction assessed as compound disappearance at 1 uM after 90 mins by HPLC/MS/MS. It is filed as ADME, subcellular. The conditions noted are these: s9, 1.5 h. Put shortly: as §1
For data set [4], the system named is Liver. It is filed as ADME, subcellular, Cavia porcellus, S9 fraction. Conditions: guinea pig, s9, 1.5 h, 10 µM.
In data set [5] the test system is Liver. It is filed as ADME, subcellular, Cavia porcellus, S9 fraction. Conditions: guinea pig, s9, 1.5 h, 1 µM.
In data set [6] the test system is Liver. It is filed as ADME, subcellular, S9 fraction. The conditions noted are these: rat, s9, 1.5 h, 10 µM.
Data set [7] concerns Liver. It is filed as ADME, subcellular, S9 fraction. Conditions: rat, s9, 1.5 h, 1 µM.
Data set [8] in a line: Selectivity index, ratio of CC50 for human HFF cells to EC50 for Vaccinia virus Copenhagen. It is filed as toxicity, cell-based. Conditions: read-out: Ratio CC50/EC50.
Data set [9] can be described thus: Selectivity index, ratio of CC50 for human HFF cells to EC50 for Cowpox virus (Brighton Red). It is filed as toxicity, cell-based. The conditions noted are these: read-out: Ratio CC50/EC50.
A further data set deals with HFF. The data set is described as follows: Cytotoxicity against human HFF cells assessed as reduction in cell viability after 7 days by neutral red uptake assay. The conditions noted are these: 168 h. It is filed as cell-based. Put shortly: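 Uninfected HFF cells seeded at 2.5×10^4/well and grown 24 h to monolayer. Medium replaced by MEM/2% FBS containing graded compound concentrations; 7 d incubation. Cells stained with 0.01% neutral red, absorbance at 540 nm; CC50 interpolated as 50% viability loss.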

Data set [10] in a line: Antiviral activity against Cowpox virus (Brighton Red) infected in human HFF cells after 3 days by plaque reduction assay. The data set is classed as functional, cell-based. The conditions noted are these: 72 h.
Data set [11] in a line: Selectivity index, ratio of CC50 for african green monkey BSC1 cells to EC50 for Ectromelia virus Moscow. It is filed as toxicity, cell-based, BSC-1. Conditions: read-out: Ratio CC50/EC50.
In a further data set the test system is BSC-1. Briefly: (§2) Cytotoxicity against african green monkey BSC1 cells after 2 to 4 hrs by MTS assay. The conditions noted are these: chlorocebus aethiops, bsc-1. It is filed as cell-based. Put shortly: (§3)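 BSC-1 cells (5000 per reaction) mixed with serial compound dilutions in DMEM/2% Fetal Clone II, without virus. At the set time point, MTS reagent added for 2-4 h and OD490 read. Viability taken relative to untreated cells; CC50 from concentration versus % viability plot.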

For a further data set, the system named is Ectromelia virus Moscow. Briefly: Antiviral activity against Ectromelia virus Moscow infected in african green monkey BSC1 cells after 4 to 5 days by plaque reduction assay. The data set is classed as functional, organism-based. The conditions noted are these: BSC-1.
Data set [12] deals with Liver. The data set is described as follows: Metabolic stability in human liver S9 fraction assessed as compound degradation at 10 uM after 90 mins by HPLC/MS/MS. The data set is classed as ADME, subcellular. The conditions noted are these: s9, 1.5 h. Put shortly:
as §1

The subject of data set [13] is Liver. The data set is described as follows: Metabolic stability in human liver S9 fraction assessed as compound degradation at 1 uM after 90 mins by HPLC/MS/MS. It is filed as ADME, subcellular. The conditions noted are these: s9, 1.5 h. Put shortly:
as §1

Another data set concerns Vaccinia virus. The data set is described as follows: Antiviral activity against Vaccinia virus Copenhagen infected in human HFF cells after 3 days by plaque reduction assay. Conditions: Orthopoxvirus vaccinia, 72 h. The data set is classed as functional, organism-based.
Data set [14] is described as follows: as §2. The data set is classed as cell-based, BSC-1. Conditions: chlorocebus aethiops, BSC1 cells. Put shortly: as §3

On to `CCCCCCCCCCCCCCCCOCCCOP(=O)(O)CO[C@H](CO)Cn1ccc(N)nc1=O` [BRINCIDOFOVIR], for which, in data set [1], the remaining at 1.5 h, 1 µM stood at 83.3%. Also, the Stability entry in the data set on Liver [2], in the data set on Liver [3], with Liver [4], in the data set with Liver [5], in the data set with Liver [6] and in the data set with Liver [7] was “Stable” in each case. Further, the selectivity ratio in [8] was 313; in [9] it was 125; in [11], 202. In addition, the CC50 in the data set with HFF was found to be 25000 nM; in the data set with BSC-1, 25300 nM. Besides, the EC50 in data set [10] worked out at 200 nM; in the data set with Ectromelia virus Moscow, 125 nM.

In the case of `C=CCCCCCCCCCCCCCCOCCOP(=O)(O)CO[C@H](CO)Cn1cnc2c(N)ncnc21`, the Stability entry in the data set with Liver [12] and in the data set with Liver [13] was “Unstable” in each case. For the same compound, the results for the selectivity ratio in data set [8], in data set [9] and in [11] were 85, 85 and 7.2, respectively. The EC50 in the data set with Vaccinia virus turned out to be 20 nM; in [10], 20 nM; in the data set on Ectromelia virus Moscow, 320 nM. For the same compound, the CC50 with HFF was determined as 1700 nM; in the data set on BSC-1, 2320 nM.

Take `CCCCCCCCCCCCCCCCOCCCOP(=O)(O)CO[C@H](CO)Cn1cnc2c(N)ncnc21`: the Stability result in the data set with Liver [12] and in the data set with Liver [13] was “Stable” throughout. The figures for the selectivity ratio in data set [8], in data set [9] and in data set [11] were 280, 140 and 1280, respectively. Moreover, the CC50 was found to be 2800 nM in the data set with HFF and 84700 nM in the data set on BSC-1. For the same compound, the EC50 in data set [10] was found to be 20 nM; with Ectromelia virus Moscow, 66 nM.

Consider `CC(C)CCCCCCCCCCCOCCCOP(=O)(O)CO[C@H](CO)Cn1ccc(N)nc1=O`, for which the selectivity ratio in data set [8] was 44; in data set [9], 55; in [11], 234. The EC50 in the data set with Vaccinia virus stood at 1000 nM; in [10], 800 nM; with Ectromelia virus Moscow, 350 nM. Also, the CC50 in the data set with HFF stood at 44000 nM; in the data set with BSC-1 it was 82000 nM.

In the case of `CC(C)CCCCCCCCCCCCCCOCCCOP(=O)(O)CO[C@H](CO)Cn1ccc(N)nc1=O`, the values for the selectivity ratio in data set [8], in data set [9] and in data set [11] were 75, 150 and 1810, respectively. Also, the EC50 is 200 nM with Vaccinia virus, 100 nM in [10] and 43 nM in the data set with Ectromelia virus Moscow. The CC50 in the data set with HFF was found to be 15000 nM; with BSC-1, 78000 nM.

Take `CCCCCCCCCCCCCCCCCCOC[C@@H](COP(=O)(O)CO[C@H](CO)Cn1ccc(N)nc1=O)OCc1ccccc1`: in [1], the remaining at 1.5 h, 1 µM stood at 92.3%. Besides, the selectivity ratio in data set [8] was 118; in data set [9], 157; in data set [11], 1100. Besides, the EC50 stood at 400 nM with Vaccinia virus, 300 nM in data set [10] and 30 nM in the data set on Ectromelia virus Moscow. In addition, the CC50 in the data set with HFF was determined as 47000 nM; in data set [14] it was 35000 nM.

As for `Nc1ccn(C[C@@H](CO)OCP(=O)(O)OCCCOCCCCCCCCCCCCCCC2CC2)c(=O)n1`, in data set [1], the remaining at 1.5 h, 1 µM came out at 88%. The results for the selectivity ratio in data set [8], in data set [9] and in [11] were 187, 112 and 100, respectively. The values for the EC50 (with Vaccinia virus; in data set [10]; in the data set on Ectromelia virus Moscow) were 300 nM, 500 nM and 740 nM, respectively. The CC50 in the data set with HFF turned out to be 56000 nM; in the data set with BSC-1 it was 74000 nM.

For the compound `CC(C)CCCCCCCCCCCCCCOCCCOP(=O)(O)CO[C@H](CO)Cn1cnc2c(N)ncnc21`, the Stability result with Liver [12] and in the data set on Liver [13] was “Stable” each time. The remaining at 1.5 h, 1 µM in data set [1] was found to be 91.3%. For the same compound, the figures for the selectivity ratio in data set [8], in [9] and in [11] were 285, 285 and 266, respectively. The figures for the EC50 (with Vaccinia virus; in data set [10]; in the data set on Ectromelia virus Moscow) were 40 nM, 40 nM and 44 nM, respectively. Also, the results for the CC50 with HFF and in the data set with BSC-1 were 11400 nM and 11700 nM, respectively.

Consider `CC(C)CCCCCCCCCCCCOCCCOP(=O)(O)CO[C@H](CO)Cn1ccc(N)nc1=O`, for which the selectivity ratio in data set [8] was 123; in data set [9], 123; in data set [11] it was 210. Further, the EC50 with Vaccinia virus came to 300 nM; in data set [10], 300 nM; with Ectromelia virus Moscow it was 390 nM. The figures for the CC50 in the data set with HFF and with BSC-1 were 37000 nM and 82000 nM, respectively.

For `CCCCCCCCCCCCCCCCOCCOP(=O)(O)CO[C@H](CO)Cn1cnc2c(N)ncnc21`, the selectivity ratio in data set [8] was 156; in data set [9], 156; in data set [11], 289. Moreover, the EC50 in the data set with Vaccinia virus stood at 90 nM; in [10], 90 nM; with Ectromelia virus Moscow, 140 nM. For the same compound, the CC50 in the data set with HFF is 14000 nM; in the data set on BSC-1, 40500 nM.

Regarding `CC(C)CCCCCCCCCCCCCCOCCOP(=O)(O)CO[C@H](CO)Cn1cnc2c(N)ncnc21`, the selectivity ratio stood at 250 in data set [8], 250 in [9] and 5960 in [11]. Moreover, the EC50 (in the data set on Vaccinia virus; in [10]; with Ectromelia virus Moscow) was 10 nM each time. The CC50 in the data set on HFF was 2500 nM; in the data set with BSC-1, 59600 nM.
